Experimental data as given in ChEMBL document CHEMBL1134088, “Fine Tuning of physico-chemical parameters to optimise a new series of novobiocin analogues” (Bioorg Med Chem Lett, 2001).
In brackets after ≈: the same amount, converted by molar mass.

What was measured:
DNA gyrase = DNA gyrase (Escherichia coli, UniProt P0AES4+P0AES6); test: Inhibitory activity against Escherichia coli DNA gyrase; type: protein-complex assay
[1] = pKa value was determined; type: physicochemical
Staphylococcus aureus [2] = test: Compound was evaluated for its minimum inhibitory concentration against Staphylococcus aureus; type: functional
Outline: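 MIC by 2-fold broth microdilution, read after 24-h incubation; S. aureus strain 011HT3, no particular resistance phenotype.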

Staphylococcus aureus [3] = test: Compound was evaluated for its minimum inhibitory concentration against Staphylococcus aureus in presence of 10% serum; type: functional
Outline: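 MIC against S. aureus strain 011HT3 (no particular resistance phenotype) in medium containing serum proteins; 2-fold broth microdilution, read after 24-h incubation.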

`CO[C@@H]1[C@@H](OC(=O)c2ccc(C)[nH]2)[C@@H](O)[C@H](Oc2ccc3c(N4CCC(N(C)C)CC4)cc(=O)oc3c2C)OC1(C)C` gave an IC50 (DNA gyrase) of 480 nM, a pKa [1] of 9 and an MIC (Staphylococcus aureus [2]) of 2.5 µg/mL (≈ 4.28 µM). For the same compound, the MIC (Staphylococcus aureus [3]) was 2.5 µg/mL.

Compound `CO[C@@H]1[C@@H](OC(N)=O)[C@@H](O)[C@H](Oc2ccc3c(O)c(NC(=O)c4ccc(O)c(CC=C(C)C)c4)c(=O)oc3c2C)OC1(C)C` [NOVOBIOCIN] has a pKa [1] of 3.6, an MIC (Staphylococcus aureus [2]) of under 0.04 µg/mL and an MIC (Staphylococcus aureus [3]) of 2.5 µg/mL.

Work on `CO[C@@H]1[C@@H](OC(=O)c2ccc(C)[nH]2)[C@@H](O)[C@H](Oc2ccc3c(N4CCNCC4)cc(=O)oc3c2C)OC1(C)C` yielded an IC50 (DNA gyrase) of 231 nM, a pKa [1] of 8.3 and an MIC (Staphylococcus aureus [2]) of 5 µg/mL (≈ 9.23 µM). The MIC (Staphylococcus aureus [3]) was 5 µg/mL.

`CO[C@@H]1[C@@H](OC(=O)c2ccc(C)[nH]2)[C@@H](O)[C@H](Oc2ccc3c(N4CCN(c5ccccn5)CC4)cc(=O)oc3c2C)OC1(C)C` gave an IC50 (DNA gyrase) of 1780 nM, a pKa [1] of 5.5 and an MIC (Staphylococcus aureus [2]) of 0.3 µg/mL (≈ 0.485 µM). For the same compound, the MIC (Staphylococcus aureus [3]) was 10 µg/mL.

With `CO[C@@H]1[C@@H](OC(=O)c2ccc(C)[nH]2)[C@@H](O)[C@H](Oc2ccc3c(N4CCN(C)CC4)cc(=O)oc3c2C)OC1(C)C` the IC50 (DNA gyrase) was 540 nM, the pKa [1] was 7.3 and the MIC (Staphylococcus aureus [2]) was 0.15 µg/mL (≈ 0.27 µM). For the same compound, the MIC (Staphylococcus aureus [3]) was 0.3 µg/mL.

`CCN1CCN(c2cc(=O)oc3c(C)c(O[C@@H]4OC(C)(C)[C@H](OC)[C@@H](OC(=O)c5ccc(C)[nH]5)[C@H]4O)ccc23)CC1` showed an IC50 (DNA gyrase) of 439 nM, a pKa [1] of 7.5 and an MIC (Staphylococcus aureus [2]) of 0.6 µg/mL (≈ 1.05 µM). It also gave an MIC (Staphylococcus aureus [3]) of 2.5 µg/mL.

`CO[C@@H]1[C@@H](OC(=O)c2ccc(C)[nH]2)[C@@H](O)[C@H](Oc2ccc3c(N4CCN(C)CC4)c(Cl)c(=O)oc3c2C)OC1(C)C` gave an IC50 (DNA gyrase) of 847 nM, a pKa [1] of 7.4 and an MIC (Staphylococcus aureus [2]) of 1.2 µg/mL (≈ 2.03 µM). For the same compound, the MIC (Staphylococcus aureus [3]) was 20 µg/mL.

With `CO[C@@H]1[C@@H](OC(=O)c2ccc(C)[nH]2)[C@@H](O)[C@H](Oc2ccc3c(N4CC(C)NC(C)C4)cc(=O)oc3c2C)OC1(C)C` (some centres not stated) the IC50 (DNA gyrase) was 281 nM, the pKa [1] was 8 and the MIC (Staphylococcus aureus [2]) was 2.5 µg/mL (≈ 4.39 µM). The MIC (Staphylococcus aureus [3]) was 2.5 µg/mL.

`CO[C@@H]1[C@@H](OC(=O)c2ccc(C)[nH]2)[C@@H](O)[C@H](Oc2ccc3c(N4CCNC(C)C4)cc(=O)oc3c2C)OC1(C)C` (some centres not stated) gave an IC50 (DNA gyrase) of 225 nM, a pKa [1] of 8.3 and an MIC (Staphylococcus aureus [2]) of 2.5 µg/mL (≈ 4.5 µM). For the same compound, the MIC (Staphylococcus aureus [3]) was 2.5 µg/mL.

`CO[C@@H]1[C@@H](OC(=O)c2ccc(C)[nH]2)[C@@H](O)[C@H](Oc2ccc3c(N4CC[N+](C)(C)CC4)cc(=O)oc3c2C)OC1(C)C` showed an IC50 (DNA gyrase) of 245 nM, an MIC (Staphylococcus aureus [2]) of over 40 µg/mL and an MIC (Staphylococcus aureus [3]) of over 40 µg/mL.

Work on `CO[C@@H]1[C@@H](OC(=O)c2ccc(C)[nH]2)[C@@H](O)[C@H](Oc2ccc3c(N(C)CCN(C)C)cc(=O)oc3c2C)OC1(C)C` yielded an IC50 (DNA gyrase) of 628 nM, a pKa [1] of 8.2 and an MIC (Staphylococcus aureus [2]) of 5 µg/mL (≈ 8.97 µM). For the same compound, the MIC (Staphylococcus aureus [3]) was 5 µg/mL.
